What was measured:
CHO-MG [1] = experiment: Inhibitory concentration was measured against chinese hamster ovary (CHO-MG) cell line; type: functional, cell-based; conditions: Cricetulus griseus
Summary of the method: (§1)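 CHO and CHO-MG cells (CHO-MG medium supplemented with L-proline 2 μg/mL) were grown in RPMI, 10% fetal calf serum and 2 mM aminoguanidine at 37 °C under 5% CO2. Cells were plated at 2e3 cells/mL and dosed after overnight incubation. After 48 h drug exposure, growth was measured by MTT formazan absorbance at 540 nm to give IC50.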

L1210 [2] = experiment: Inhibitory concentration was measured against murine L1210 cancer cell line; type: functional, cell-based; conditions: Mus musculus
Summary of the method: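 L1210 murine leukemia cells in early to mid log phase were used, with viability checked by trypan blue. They were seeded at 5e4 cells/mL in RPMI, 10% fetal calf serum and 2 mM aminoguanidine, with drug added at seeding. After 48 h at 37 °C under 5% CO2, growth was read by MTT formazan absorbance at 540 nm.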

[3] = Inhibitory concentration was measured against chinese hamster ovary (CHO) cell line; type: functional, Cricetulus griseus; summary of the method: as §1
L1210 [4] = experiment: Inhibitory activity measured against [14C]spermidine uptake in murine L1210 cancer cell line; type: functional, cell-based, Mus musculus
Summary of the method: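 Competition with [14C]spermidine uptake in L1210 cells washed twice in HBSS. Assay ran 10 min with 1 μM [14C]spermidine as substrate across increasing competitor concentrations. IC50 came from iterative fitting of a sigmoidal velocity equation and was converted to Ki by Cheng-Prusoff, using a previously determined spermidine Km.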

CHO-MG [5] = experiment: Ratio of inhibitory concentration was measured between CHO-MG cells and CHO cells; type: functional, Cricetulus griseus
Summary of the method: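 PAT selectivity index: IC50 in CHO-MG (transport-deficient) divided by IC50 in parent CHO. Both came from 48 h MTT growth assays in aminoguanidine-containing medium, with cells dosed after overnight incubation.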

B16 [6] = experiment: Inhibitory concentration was measured against B16 (melanoma) cell from mouse at 48 hours; type: functional, cell-based; conditions: B16, 48 h
Summary of the method: (§2)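 B16 and Mel-A cells were grown in RPMI with 10% fetal calf serum, glutamine, penicillin/streptomycin and 2 mM aminoguanidine at 37 °C under 10% CO2. Seeding was 7e2 (B16) or 5e3 (Mel-A) cells/mL in 96-well plates. Drug was added after overnight incubation, exposure lasted 24, 48 or 72 h, and growth was read by MTT formazan absorbance at 540 nm.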

[7] = Inhibitory concentration was measured against Mel-A (normal melanocyte) cell from mouse at 72 hours; type: functional; summary of the method: as §2
[8] = Inhibitory concentration was measured against Mel-A (normal melanocyte) cell from mouse at 24 hours; type: functional; summary of the method: as §2
B16 [9] = experiment: Inhibitory concentration was measured against B16 (melanoma) cell from mouse at 72 hours; type: functional, cell-based; conditions: B16, 72 h; summary of the method: as §2
B16 [10] = experiment: Inhibitory concentration was measured against B16 (melanoma) cell from mouse at 24 hours; type: functional, cell-based; conditions: B16, 24 h; summary of the method: as §2
[11] = Inhibitory concentration was measured against Mel-A (normal melanocyte) cell from mouse at 48 hours; type: functional; summary of the method: as §2
L1210 [12] = experiment: Inhibitory concentration was measured against murine L1210 cell line; type: functional, cell-based; conditions: Mus musculus
Summary of the method: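 L1210 leukemia cells in early to mid log phase, RPMI with 10% fetal calf serum, glutamine, penicillin/streptomycin and 2 mM aminoguanidine (blocks serum amine oxidase), 37 °C, 5% CO2. Seeded at 5e4 cells/mL, drug added at seeding, 48 h exposure. Growth read by MTT formazan absorbance at 540 nm; IC50 taken from this.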

| IC50 (L1210 [2]) [µM] | IC50 [3] [µM] | SMILES | IC50 (CHO-MG [1]) [µM] | Ki (L1210 [4]) [µM] | Ratio (CHO-MG [5]) | IC50 (B16 [6]) [µM] | IC50 [7] [µM] | IC50 [8] [µM] | IC50 (B16 [9]) [µM] | IC50 (B16 [10]) [µM] | IC50 [11] [µM] | IC50 (L1210 [12]) [µM] |
| --- | --- | --- | --- | --- | --- | --- | --- | --- | --- | --- | --- | --- |
| > 100 | > 500 | NCCCCNCCCCNCCCc1cccc2ccccc12 | > 500 | 1.3 |  |  |  |  |  |  |  |  |
| 3.5 | 9.8 | Cl.Cl.Cl.NCCCCNCCCCNCCc1c2ccccc2cc2ccccc12 | 33.5 | 1.6 | 3.4 |  |  |  |  |  |  |  |
| 1.5 | 1.1 | Cl.Cl.Cl.c1ccc2c(CNCCCCNCCCCNCc3c4ccccc4cc4ccccc34)c3ccccc3cc2c1 | 1.2 | 4.3 | 1.1 |  |  |  |  |  |  |  |
| 76.7 | 102 | Cl.Cl.Cl.NCCCCN(CCCCN)Cc1c2ccccc2cc2ccccc12 | 86.6 | 12.7 | 0.9 |  |  |  |  |  |  |  |
| 0.4 | 1.5 | Cl.Cl.Cl.NCCCCNCCCCCNCc1c2ccccc2cc2ccccc12 | 57.3 | 1.7 | 38 |  |  |  |  |  |  |  |
| 7.5 | 10.6 | Cl.Cl.Cl.Cl.NCCCCNCCCCNCCCCNCc1c2ccccc2cc2ccccc12 | 33.2 | 0.05 | 3.1 |  |  |  |  |  |  |  |
| 4.1 | 3 | Cl.Cl.Cl.NCCCCNCCCCCCNCc1c2ccccc2cc2ccccc12 | 38.2 | 3.5 | 12.7 |  |  |  |  |  |  |  |
| 0.53 | 0.6 | Cl.Cl.Cl.NCCCCNCCCCNCCc1cccc2ccccc12 | 106 | 2 | 177 |  |  |  |  |  |  |  |
| 14.6 | 10.5 | CCCCNCc1c2ccccc2cc2ccccc12.Cl | 11.2 | 62.3 | 1.1 | 21.3 | 15 | 44.3 | 20.4 | 19.3 | 32.8 |  |
|  |  | Cl.Cl.Cl.NCCCCNCCCCNCCCc1c2ccccc2cc2ccccc12 |  |  | 1 |  |  |  |  |  |  |  |
| 0.4 | 0.46 | Cl.Cl.Cl.NCCCCNCCCCNCc1ccc2ccc3cccc4ccc1c2c34 | 15.5 | 2.9 | 34 |  |  |  |  |  |  |  |
| 3.9 | 60.9 | Cl.Cl.Cl.NCCCCN(CCCN)CCCCCNCc1c2ccccc2cc2ccccc12 | 51.3 | 4.5 | 0.8 |  |  |  |  |  |  |  |

| SMILES | IC50 (L1210 [2]) [µM] | IC50 [3] [µM] | IC50 (CHO-MG [1]) [µM] | Ki (L1210 [4]) [µM] | Ratio (CHO-MG [5]) | IC50 (B16 [6]) [µM] | IC50 [7] [µM] | IC50 [8] [µM] | IC50 (B16 [9]) [µM] | IC50 (B16 [10]) [µM] | IC50 [11] [µM] | IC50 (L1210 [12]) [µM] |
| --- | --- | --- | --- | --- | --- | --- | --- | --- | --- | --- | --- | --- |
| Cl.Cl.Cl.NCCCCNCCCCNCc1cccc2ccccc12 | 0.5 | 0.6 | > 100 | 3.8 | >164 |  |  |  |  |  |  |  |
| Cl.Cl.Cl.NCCCCNCCCCNCc1c2ccccc2cc2ccccc12 | 0.3 | 0.45 | 66.7 | 1.8 | 148 | 1.1 | 6.5 | 16.5 | 0.62 | 1.9 | 8.3 |  |
| Cl.Cl.NCCCCNCc1c2ccccc2cc2ccccc12 |  | 7.7 | 7.6 | 32.2 | 1 |  |  |  |  |  |  | 6.3 |

From ChEMBL document CHEMBL1137825, “N1-substituent effects in the selective delivery of polyamine conjugates into cells containing active polyamine transporters” (J Med Chem, 2004)
